ChEMBL document CHEMBL3232744, “Design, synthesis, acetylcholinesterase inhibition and larvicidal activity of girgensohnine analogs on Aedes aegypti, vector of dengue fever” (Eur J Med Chem, 2014)
Values after ≈ are worked out from the molar mass of the structure shown. Values belong to the compound of their own block, whether it stands above or below them. Active and inactive are the calls of the source. The rule behind the calls is not given here.

Experiments:
Aedes aegypti [1] = experiment: Insecticidal activity against third-instar larvae of Aedes aegypti assessed as mortality at 270 ppm after 24 to 48 hrs; assay type: functional, organism-based
Outline: (§1)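 Diagnostic screen with third-instar larvae. Five larvae per pot, four replicates per concentration. Compounds tested at 300, 270, 180, 140, 70, 60, 45 and 25 ppm. Control pots held 1% DMSO only. Mortality was scored at 24 and 48 h. Larvae that could not reach the water surface when touched were counted as dead.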

Aedes aegypti [2] = experiment: Insecticidal activity against third-instar larvae of Aedes aegypti assessed as mortality at 180 ppm after 24 to 48 hrs; assay type: functional, organism-based; outline: as §1
Acetylcholinesterase = Acetylcholinesterase (Homo sapiens, UniProt P22303); experiment: Inhibition of AChE (unknown origin) by Ellman colorimetric method
Aedes aegypti [3] = experiment: Insecticidal activity against third-instar larvae of Aedes aegypti assessed as mortality at 70 ppm after 24 to 48 hrs; assay type: functional, organism-based; outline: as §1
Aedes aegypti [4] = experiment: Insecticidal activity against third-instar larvae of Aedes aegypti assessed as mortality at 45 ppm after 24 to 48 hrs; assay type: functional, organism-based; outline: as §1
[5] = Dissociation constant, pKa of the compound; assay type: physicochemical
Aedes aegypti [6] = experiment: Insecticidal activity against third-instar larvae of Aedes aegypti assessed as mortality at 140 ppm after 24 to 48 hrs; assay type: functional, organism-based; outline: as §1
Aedes aegypti [7] = experiment: Insecticidal activity against third-instar larvae of Aedes aegypti assessed as mortality at 25 ppm after 24 to 48 hrs; assay type: functional, organism-based; outline: as §1
Aedes aegypti [8] = experiment: Insecticidal activity against third-instar larvae of Aedes aegypti assessed as mortality; assay type: functional
Outline: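 Third-instar larvae exposed in a diagnostic screen to 1000, 300, 270, 180, 140, 70, 60, 45 and 25 ppm. Five larvae per pot, four replicates per concentration, 1% DMSO-only control. Mortality scored at 24 and 48 h; larvae unable to reach the water surface when touched were counted dead.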

Aedes aegypti [9] = experiment: Insecticidal activity against third-instar larvae of Aedes aegypti assessed as mortality at 60 ppm after 24 to 48 hrs; assay type: functional, organism-based; outline: as §1
Aedes aegypti [10] = experiment: Insecticidal activity against third-instar larvae of Aedes aegypti assessed as mortality at 300 ppm after 24 to 48 hrs; assay type: functional, organism-based; outline: as §1
Aedes aegypti [11] = experiment: Insecticidal activity against third-instar larvae of Aedes aegypti assessed as mortality after 48 hrs; assay type: functional
Outline: (§2)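 In a second bioassay, third-instar larvae were exposed to 150, 130, 100, 85 and 55 ppm, with a 1% DMSO control. Five larvae per pot, four replicates. Death was scored as failure to reach the water surface when touched, at 24 h or 48 h. LC50 and LC99 with confidence intervals came from probit analysis.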

Aedes aegypti [12] = experiment: Insecticidal activity against third-instar larvae of Aedes aegypti assessed as mortality after 24 hrs; assay type: functional; outline: as §2

Chain of Acetylcholinesterase (P22303 whole entry): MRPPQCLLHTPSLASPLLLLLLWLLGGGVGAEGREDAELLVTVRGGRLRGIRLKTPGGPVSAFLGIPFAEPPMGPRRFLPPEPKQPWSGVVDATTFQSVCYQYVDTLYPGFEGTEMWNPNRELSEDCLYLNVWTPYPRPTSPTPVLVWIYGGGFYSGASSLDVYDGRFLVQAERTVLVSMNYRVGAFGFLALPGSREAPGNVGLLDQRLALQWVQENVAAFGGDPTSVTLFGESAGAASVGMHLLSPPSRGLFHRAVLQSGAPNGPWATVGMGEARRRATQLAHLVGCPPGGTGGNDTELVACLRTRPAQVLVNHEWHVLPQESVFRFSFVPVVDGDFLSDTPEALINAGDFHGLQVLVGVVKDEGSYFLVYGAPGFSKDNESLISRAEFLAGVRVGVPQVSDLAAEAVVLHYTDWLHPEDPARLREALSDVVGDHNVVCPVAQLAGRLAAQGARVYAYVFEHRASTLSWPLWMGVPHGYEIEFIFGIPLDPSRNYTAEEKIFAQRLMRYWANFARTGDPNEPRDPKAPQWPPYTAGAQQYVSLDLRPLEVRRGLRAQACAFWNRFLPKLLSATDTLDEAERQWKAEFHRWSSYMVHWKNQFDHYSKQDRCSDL

Structure (SMILES): N#CC(c1ccc2c(c1)OCO2)N1CCCCC1 (racemic)
Activity (Aedes aegypti [1]): Active
Activity (Aedes aegypti [2]): Active
IC50 (Acetylcholinesterase): 61.4 µM
Activity (Aedes aegypti [3]): Active
Activity (Aedes aegypti [4]): Active
pKa [5]: 4
Activity (Aedes aegypti [6]): Active
Activity (Aedes aegypti [7]): Active

Structure (SMILES): COc1cc(C(C#N)N2CCCCC2)cc(OC)c1OC (racemic)
IC50 (Acetylcholinesterase): 381 µM
pKa [5]: 3.9

pKa [5]: 2.4
Structure (SMILES): N#CC(c1ccc(O)cc1)N1CCOCC1 (racemic)

Structure (SMILES): COc1ccc(C(C#N)N2CCN(C)CC2)cc1O (racemic)
IC50 (Acetylcholinesterase): 350 µM
pKa [5]: 7.7

Structure (SMILES): COc1cc(C(C#N)N2CCN(C)CC2)cc(OC)c1OC (racemic)
IC50 (Acetylcholinesterase): 406 µM
pKa [5]: 7.6

Structure (SMILES): CCOP(=S)(OCC)Oc1cc(C)nc(C(C)C)n1 [DIMPYLATE]
IC50 (Acetylcholinesterase): 1.9 µM

Structure (SMILES): COc1ccc(C(C#N)N2CCCC2)cc1O (racemic)
IC50 (Acetylcholinesterase): 394 µM
pKa [5]: 4.3

Structure (SMILES): COP(=S)(OC)Oc1ccc(Sc2ccc(OP(=S)(OC)OC)cc2)cc1 [TEMEFOS]
LC50 (Aedes aegypti [8]): 0.006 µg/mL (≈ 0.0129 µM)

pKa [5]: 4.5
Structure (SMILES): N#CC(c1ccc(O)cc1)N1CCCC1 (racemic)

Structure (SMILES): COc1ccc(C(C#N)N2CCN(C)CC2)cc1OC (racemic)
IC50 (Acetylcholinesterase): 379 µM
pKa [5]: 7.6

Structure (SMILES): CN1CCN(C(C#N)c2ccc3c(c2)OCO3)CC1 (racemic)
IC50 (Acetylcholinesterase): 275 µM
pKa [5]: 7.6

Structure (SMILES): COc1cc(C(C#N)N2CCCC2)ccc1O (racemic)
IC50 (Acetylcholinesterase): 358 µM
pKa [5]: 4.4

Structure (SMILES): N#CC(c1ccc2c(c1)OCO2)N1CCOCC1 (racemic)
IC50 (Acetylcholinesterase): 58 µM
pKa [5]: 2.2
Activity (Aedes aegypti [6]): Active

Structure (SMILES): COc1cc(C(C#N)N2CCOCC2)cc(OC)c1OC (racemic)
IC50 (Acetylcholinesterase): 389 µM
pKa [5]: 2.1

Structure (SMILES): COc1ccc(C(C#N)N2CCOCC2)cc1OC (racemic)
IC50 (Acetylcholinesterase): 54 µM
pKa [5]: 2.2
Activity (Aedes aegypti [6]): Active

Structure (SMILES): N#CC(c1ccc(O)cc1)N1CCCCC1 (racemic)
IC50 (Acetylcholinesterase): 93 µM
pKa [5]: 4.2

Structure (SMILES): COc1ccc(C(C#N)N2CCCCC2)cc1O (racemic)
IC50 (Acetylcholinesterase): 478 µM
pKa [5]: 4

Structure (SMILES): COc1cc(C(C#N)N2CCCCC2)ccc1O (racemic)
IC50 (Acetylcholinesterase): 448 µM
pKa [5]: 4.1

pKa [5]: 7.7
Structure (SMILES): CN1CCN(C(C#N)c2ccc(O)cc2)CC1 (racemic)

Structure (SMILES): N#CC(c1ccc2c(c1)OCO2)N1CCCC1 (racemic)
Activity (Aedes aegypti [1]): Active
Activity (Aedes aegypti [2]): Active
IC50 (Acetylcholinesterase): 51 µM
pKa [5]: 4.3
Activity (Aedes aegypti [6]): Active

Structure (SMILES): COc1cc(C(C#N)N2CCOCC2)ccc1O (racemic)
IC50 (Acetylcholinesterase): 409 µM
pKa [5]: 2.3

Structure (SMILES): COc1ccc(C(C#N)N2CCCC2)cc1OC (racemic)
Activity (Aedes aegypti [2]): Active
IC50 (Acetylcholinesterase): 42 µM
Activity (Aedes aegypti [9]): Active
pKa [5]: 4.3
Activity (Aedes aegypti [6]): Active
Activity (Aedes aegypti [7]): Active

Structure (SMILES): COc1cc(C(C#N)N2CCN(C)CC2)ccc1O (racemic)
IC50 (Acetylcholinesterase): 340 µM
pKa [5]: 7.7

Structure (SMILES): COc1ccc(C(C#N)N2CCCCC2)cc1OC (racemic)
Activity (Aedes aegypti [2]): Active
IC50 (Acetylcholinesterase): 45 µM
Activity (Aedes aegypti [10]): Active
LC99 (Aedes aegypti [11]): 155.57 ppm
LC50 (Aedes aegypti [11]; Aedes aegypti, 48 h): 87.5 µg/mL (≈ 336 µM)
pKa [5]: 4
LC99 (Aedes aegypti [12]): 147.54 ppm
LC50 (Aedes aegypti [12]; Aedes aegypti, 24 h): 88.1 µg/mL (≈ 338 µM)

Structure (SMILES): COc1cc(C(C#N)N2CCCC2)cc(OC)c1OC (racemic)
IC50 (Acetylcholinesterase): 321 µM
pKa [5]: 4.2

Structure (SMILES): COc1ccc(C(C#N)N2CCOCC2)cc1O (racemic)
IC50 (Acetylcholinesterase): 363 µM
pKa [5]: 2.2
